Active and inactive are the calls of the source. The rule behind the calls is not given here.

We go through 2 molecules from ChEMBL document CHEMBL1240337, “Identification of proteases that regulate erythrocyte rupture by the malaria parasite Plasmodium falciparum” (Nat Chem Biol, 2008).

Data set [1] in a line: Cytotoxicity against african green monkey BSC1 cells after 24 hrs by celltiter glo assay. It counts as cell-based. Particulars: chlorocebus aethiops, bsc-1, 24 h. In short, it runs like this: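 BSC-1 African green monkey kidney epithelial cells exposed to compounds; viability read by CellTiter-Glo luminescence.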
For orientation: In ATP-based viability assays light output follows the ATP content of the culture.

Data set [2] relates to Plasmodium falciparum. Put plainly: Antiplasmodial activity against Plasmodium falciparum schizont infected in human erythrocytes assessed as effect on schizont morphology at 1 to 50 uM after 24 by propidium iodide staining-based FACS analysis. In kind it is functional, organism-based.
The test system of data set [3] is Plasmodium falciparum. The data set is described as follows: Antiplasmodial activity against Plasmodium falciparum infected in human erythrocytes assessed as blockade of parasite-mediated rupture of erythrocytes by Giemsa staining. It counts as functional, organism-based. The procedure, abridged:
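Giemsa-stained thin blood films were read from schizonts exposed at 36 h post invasion to 10 µM inhibitor, to assess rupture and morphology.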

Data set [4] has as its target T1, Probable cathepsin C (Plasmodium falciparum 3D7) (UniProt Q8IIJ9).
T1 sequence (whole entry): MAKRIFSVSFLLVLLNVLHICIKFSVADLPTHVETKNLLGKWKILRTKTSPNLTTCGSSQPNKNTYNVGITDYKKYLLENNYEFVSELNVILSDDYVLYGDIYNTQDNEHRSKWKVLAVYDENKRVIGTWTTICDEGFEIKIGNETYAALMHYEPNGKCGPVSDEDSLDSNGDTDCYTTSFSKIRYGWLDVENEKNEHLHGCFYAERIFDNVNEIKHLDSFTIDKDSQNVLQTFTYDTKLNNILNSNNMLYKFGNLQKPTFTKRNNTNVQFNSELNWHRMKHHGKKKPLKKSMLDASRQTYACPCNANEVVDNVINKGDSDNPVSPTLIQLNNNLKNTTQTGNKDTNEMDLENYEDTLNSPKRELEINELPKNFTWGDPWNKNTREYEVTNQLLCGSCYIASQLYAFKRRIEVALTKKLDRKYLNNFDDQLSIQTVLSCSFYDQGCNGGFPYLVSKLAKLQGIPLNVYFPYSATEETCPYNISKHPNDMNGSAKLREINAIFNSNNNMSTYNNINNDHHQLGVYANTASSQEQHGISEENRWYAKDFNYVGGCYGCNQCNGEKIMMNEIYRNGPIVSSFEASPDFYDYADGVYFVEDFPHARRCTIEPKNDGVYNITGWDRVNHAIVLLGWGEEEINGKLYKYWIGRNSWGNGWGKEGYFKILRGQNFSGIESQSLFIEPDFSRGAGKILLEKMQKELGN
The data set is described as follows: Inhibition of Plasmodium falciparum 3D7 cathepsin C by fluorescence spectrophotometry.

Take `CCC[C@H](N)C(=O)N[C@H](/C=C/S(=O)(=O)c1ccccc1)CCc1ccccc1`: the Activity result in data set [1] is listed as “Non-toxic”. Besides, in the data set on Plasmodium falciparum [2], the outcome was inactive. Besides, the result in the data set on Plasmodium falciparum [3] was Active. In data set [4], the inhibition entry was “Active”.

For the molecule `C[C@H](N)C(=O)N[C@H](/C=C/S(=O)(=O)c1ccccc1)CCc1ccccc1`, in data set [1], the Activity result is “Non-toxic”. The outcome in the data set on Plasmodium falciparum [2] was inactive. Also, the outcome in the data set on Plasmodium falciparum [3] was Active. Also, the inhibition entry in data set [4] is “Active”.
